# Assay outcomes as filed in PubChem.
# The full list was thinned out, with hits kept by preference.
# HUVEC inhibit = inhibitors of human endothelial cell proliferation; HUVEC proliferation, CellTiter-Glo luminescence, 72 h; hits give low values; viability, % at 10 µM (by protocol); 86,000 compounds, 1.1% hits;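 active = viability at or below 30%; inactive = viability above 30%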
# PTEN del growth = PTEN-deleted cell growth suppression; HCT116 PTEN-null viability, CellTiter-Glo, 60 h; hits give low values; viability, % at 10 µM; 140,000 compounds, 1.2% hits;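 active = viability at or below a set limit, 4 SD under the median of all tested compounds, cut at about 3.7% in these data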;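 note: PTEN knockout HCT116 line with beta catenin targeted HCT116 as companion control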
# Lung fibro prol = blocks proliferation of human lung fibroblasts; LL 47 human lung fibroblast viability, ATP luminescence; hits give low values; viability, % at 10 µM; 85,000 compounds, 1.1% hits; AID 719;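 active = viability at or below 50% in the single dose screen; inactive = viability above 50%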;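 note: compound exposure lasted 72 h before the ATP readout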
#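 Signal: luminescent ATP detection, CellTiter-Glo; assay system: LL 47 human lung fibroblasts; input: 1,150 cells/well; incubation: overnight cell rest, 72 h compound treatment at 37 °C; measure: % viability versus median cells-only luminescence; medium: IMEM growth medium with 15% fetal bovine serum; dosing: compound addition at 0.1% DMSO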
# HCT116 bCat-KO = beta-catenin-lacking colon tumor cell growth suppression; HCT116 beta-catenin knockout viability, CellTiter-Glo, 60 h; hits give low values; 140,000 compounds, 1.5% hits; viability, % at 10 µM; AID 818;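 active = viability at or under a set limit, the compound median less 4 SD, cut at about 6% in these data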
# H69AR inhibit = growth inhibitors of human H69AR lung tumor cells; AID 598; viability, % at 10 µM; 85,000 compounds, 6% hits; H69AR lung tumor viability, ATP luminescence, 72 h; hits give low values;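 active = viability at or below 40%; inactive = viability above 40%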;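 note: multidrug resistant small cell line overexpressing MRP-1 efflux transporter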
# Hits are given with their value; n = inactive; x = no result given.
SMILES,HUVEC inhibit,PTEN del growth,Lung fibro prol,HCT116 bCat-KO,H69AR inhibit
COC(=O)C1=NN(c2cccc(C)c2)C2C(=O)N(c3ccccc3OC)C(=O)C12 (centres undefined),x,n,x,n,x
Nc1nonc1C(=O)NCCNCc1c(OCc2ccccc2F)ccc2ccccc12,n,n,n,n,12
CC(=O)N1CCc2c(sc(NC(=O)c3ccc4c(c3)OCCO4)c2C#N)C1,n,n,n,n,24.4
CSCc1ccc(C(=O)Nc2cccc(C)c2C)cc1,x,n,x,n,x
CCN1CCN(c2cc(C)c3cc(NC(=O)Cc4ccccc4OC)ccc3n2)CC1,x,n,x,n,x
O=C(NCc1ccco1)/C(=C\c1cccnc1)NC(=O)c1ccccc1F,x,n,x,n,x
CCCCN(CC)c1nc(N)c(C#N)c(CC#N)c1C#N,n,n,n,n,n
COC(=O)c1ccc(-n2nnnc2SCc2ccccc2OC)cc1,n,n,n,n,37.0
Cn1c(C(=O)Nc2ccc3c(c2)OCCO3)cc2c(=O)n(C)c3ccccc3c21,n,n,n,n,21
COC(=O)c1ccc(Sc2nnnn2-c2ccccc2)c([N+](=O)[O-])c1,x,n,x,6.0,x
COc1ccc(-c2onc(C)c2-c2ccccc2)c(O)c1,n,n,n,n,31.3
CCCCNS(=O)(=O)c1ccc(NC(=O)c2c(-c3ccccc3Cl)noc2C)cc1,n,n,n,n,33
CC(C)n1c(SCC(=O)Nc2nc3c(s2)CCCC3)nc2c1c(=O)n(C)c(=O)n2C,n,n,n,n,34
COc1ccc(S(=O)(=O)N2c3cc(Cl)ccc3Oc3nc4ccccc4nc32)cc1,n,n,n,n,29
C(=N\Nc1ncnc2sc3c(c12)CCC3)/c1ccncc1,x,3.3,x,n,x
CCn1ncc(C2=NOC(C(=O)Nc3cc(OC)c(Cl)cc3OC)C2)c1C (centres undefined),n,n,n,n,39
CSc1n[nH]c(NCc2cccs2)n1,n,n,n,1.2,n
Clc1ccc(C(c2ccccc2)N2CCNCC2)cc1 (centres undefined),n,n,n,n,37
COc1ccc(/C=C/C(=O)O)cc1OC,x,n,x,n,x
CCCCC(c1nnnn1CCOC)N1CCN(Cc2ccccc2)CC1 (centres undefined),n,n,n,n,n
CCOC(=O)c1cnc(C(C)(C)C)[nH]c1=O,n,n,n,n,n
N#Cc1cc2ccccc2nc1SCC(=O)Nc1ccc(S(=O)(=O)N2CCCC2)cc1,n,n,n,n,n
CC1(C)CCCN(C(=O)c2coc(=O)c(Br)c2)C1,n,n,n,n,7.0
O=C(Nc1ccc(F)cc1)Nc1nnc(-c2ccncc2)s1,x,n,x,n,x
Cc1ccc(NC(=O)C2Cc3ccccc3CN2C(=O)c2ccccc2)cc1Cl (centres undefined),x,n,x,n,x
SMILES,HUVEC inhibit,PTEN del growth,Lung fibro prol,HCT116 bCat-KO,H69AR inhibit
Cc1cc(NC(=O)CN2CCC(n3nnc4cc(C(F)(F)F)ccc43)CC2)no1,n,n,n,n,n
Cc1ccc(C(=O)N/N=C\c2ccc([N+](=O)[O-])s2)cn1,x,2.6,x,2.4,x
CCC1CCCCN1C(=O)Cn1c(C(=O)OC)cc2ccsc21 (centres undefined),n,n,n,n,n
NC1=NC2(CCCCC2)N=C(Nc2ccc(F)cc2F)N1,x,n,x,n,x
O=C(Nc1cccc(Cl)c1)Nc1nnc(CSCCOc2ccc(Cl)cc2)s1,x,n,x,4.2,x
CC/C(O)=C1\C(=O)CC(C)(C)CC1=Nc1ccccc1C,x,n,x,n,x
O=c1n(S(=O)(=O)c2cccc3cccnc23)c2ccccc2n1S(=O)(=O)c1cccc2cccnc12,n,n,n,n,n
Cc1cc(NC(=O)CSc2nc(-c3cccs3)cc(C(F)(F)F)n2)no1,n,n,n,n,29.1
CCN(CC)S(=O)(=O)c1ccc(N/N=C/c2cc(OC)c(OC)cc2OC)nc1,x,n,x,n,x
COC(=O)CSc1ccc(S(=O)(=O)N2CCOCC2)cc1[N+](=O)[O-],x,n,x,n,x
Cc1ccc(S(=O)(=O)C/N=C(/NC(=S)N(c2ccccc2)c2ccccc2)c2ccccc2)cc1,n,x,n,n,n
CCC1(c2ccc(F)cc2)NC(=O)N(CC(=O)Nc2ccc(-c3nc4ccc(C)cc4s3)cc2)C1=O (centres undefined),x,1.3,x,1.1,x
CC(=O)OCCCNc1cc(Sc2ccc(C)cc2)c2nonc2c1[N+](=O)[O-],x,3.8,x,3.6,x
Cc1ccc(N2C(=O)C3C(c4ccccc4)N4CCCN4C3(C)C2=O)cc1 (centres undefined),x,n,x,n,x
Cc1cc(C)cc(NC2=NC3(CCCCC3)N=C(N)N2)c1,n,n,n,n,18
COCCNC(=O)c1cc(-c2ccccc2OC)on1,n,n,n,n,36.3
Cc1ccc2c(COn3nnc4ccc(S(=O)(=O)N(C)C)cc43)cc(=O)oc2c1C,n,n,n,n,33.3
CC(OC(=O)c1nn(C(C)C)c(=O)c2ccccc12)C(=O)Nc1ncc(Cl)cc1Cl (centres undefined),x,n,x,n,x
CCn1ncc(C2=NOC(C(=O)NCC(C)C)C2)c1C (centres undefined),n,n,n,n,n
COc1ccccc1C1CC(=O)Nc2cc3c(cc21)OCCO3 (centres undefined),n,n,n,n,22
CSc1nc(SCC(=O)NC(c2ccccc2)c2ccccc2)c2c3c(sc2n1)CN(C)CC3,n,n,48,n,12
O=C(COC(=O)[C@H](Cc1ccccc1)NS(=O)(=O)c1ccccc1F)NC1CCCCC1,x,n,x,n,x
COc1ccc(-c2ccc(-c3nnn(CC(=O)N4CCOCC4)n3)cc2)cc1,n,n,38,n,24
COc1cc(/C=N\NC(=O)c2ccc(Cn3cc(Br)c([N+](=O)[O-])n3)o2)cc(OC)c1O,x,n,x,n,x
COC(=O)c1ccc(Cl)c(NS(=O)(=O)c2ccc3c(c2)OCCO3)c1,n,n,n,n,20
SMILES,HUVEC inhibit,PTEN del growth,Lung fibro prol,HCT116 bCat-KO,H69AR inhibit
C=CCn1c(SCC(=O)NC(=O)c2cccc([N+](=O)[O-])c2)nnc1-c1ccccc1F,x,n,x,n,x
COCCCNC(=O)c1cc2c(=O)n(C)c3ccccc3c2n1C,n,n,n,n,24
COc1ccc(-n2ncc3c(NCc4ccc5c(c4)OCO5)ncnc32)cc1,n,n,n,n,6.2
Nc1nnc(-c2cc3ccccc3oc2=O)s1,n,n,n,n,n
CC(C)(C)NC(=O)COC(=O)/C=C/c1ccc(F)cc1,x,n,x,n,x
CCn1c(=N)c(C(=O)NC)cc2c(=O)n3cccc(C)c3nc21,n,x,n,x,n
